{"data": "Results from different studies", "PTGS1": "Prostaglandin G/H synthase 1 (PTGS1, Ovis aries, UniProt P05979)", "BCHE": "Cholinesterase (BCHE, Equus caballus, UniProt P81908)", "Ar": "Androgen receptor (Ar, Rattus norvegicus, UniProt P15207)", "AGTR2": "Type-2 angiotensin II receptor (AGTR2, Homo sapiens, UniProt P50052)", "note": "Each line is one published result; the experiments were not run side by side."}
{"SMILES": "C#Cc1n[nH]c2c(-c3cn(C(C)c4ccccn4)c(=O)[nH]c3=O)cc(F)cc12 (stereo not shown)", "target": "Activin receptor type-1B (ACVR1B, Homo sapiens, UniProt P36896)", "assay": "enzyme activity, inhibitor", "conditions": "1 µM", "inhibition [%]": 3.8}
{"SMILES": "Oc1ccc(-c2ncccc2-c2nc3ccccc3s2)cc1", "target": "PTGS1", "assay": "enzyme activity, inhibitor, absorbance", "conditions": "10 µM", "inhibition [%]": 12.5}
{"SMILES": "COc1cc2c(cc1OC)C(=O)N(Cc1cccc(N3CCCCC3)n1)C2", "target": "BCHE", "assay": "enzyme activity, inhibitor, Ellman", "conditions": "1 µM", "inhibition [%]": 4.8}
{"SMILES": "Cn1cc(-c2cc(F)cc(N3CCn4c(cc5c4CCCC5)C3=O)c2CO)cc(Nc2ccc(N3CCN(C4COC4)CC3)cn2)c1=O", "target": "Dual specificity mitogen-activated protein kinase kinase 3 (MAP2K3, Homo sapiens, UniProt P46734)", "assay": "enzyme activity, inhibitor", "conditions": "0.1 µM", "inhibition [%]": -12}
{"SMILES": "CCCCCCCCCCCC(=O)OC[C@@H](COP(=O)(O)OCCNC(=O)c1ccc(Cn2c(=O)[nH]c3c(N)nc(OCCOC)nc32)cc1)OC(=O)CCCCCCCCCCC", "target": "Ar", "assay": "ligand displacement, radioligand", "conditions": "10 µM", "inhibition [%]": 55}
{"SMILES": "COc1cc2c(cc1OC)C(=O)N(CC1CCN(Cc3cccc(C)n3)CC1)C2", "target": "BCHE", "assay": "enzyme activity, inhibitor, Ellman", "conditions": "1 µM", "inhibition [%]": 3.4}
{"SMILES": "Cc1ccc(-c2nc3ccccc3s2)c(-c2cccc(O)c2)c1", "target": "PTGS1", "assay": "enzyme activity, inhibitor, absorbance", "conditions": "10 µM", "inhibition [%]": 11.7}
{"SMILES": "c1ccc(C(NCCNC(c2ccccc2)c2ccccc2)c2ccccc2)cc1", "target": "AGTR2", "assay": "cell-free assay", "conditions": "10 µM", "inhibition [%]": 14}
{"SMILES": "COc1cc2c(cc1OC)C(=O)N(Cc1ccc(F)nc1)C2", "target": "BCHE", "assay": "enzyme activity, inhibitor, Ellman", "conditions": "1 µM", "inhibition [%]": -6.8}
{"SMILES": "Nc1ccc(-c2nc3ccccc3s2)c(-c2cccc(O)c2)c1", "target": "PTGS1", "assay": "enzyme activity, inhibitor, absorbance", "conditions": "10 µM", "inhibition [%]": 27.7}
{"SMILES": "COc1ccc(S(=O)(=O)N2CCCCC2)cc1C", "target": "AGTR2", "assay": "ligand displacement, radioligand", "conditions": "10 µM", "inhibition [%]": "< 30"}
{"SMILES": "COc1ccc(-c2ccc(N)cc2-c2nc3ccccc3s2)cc1", "target": "PTGS1", "assay": "enzyme activity, inhibitor, absorbance", "conditions": "10 µM", "inhibition [%]": 65.4}
{"SMILES": "Cn1cc(-c2cccc(N3CCc4c(sc5c4CC(C)(C)C5)C3=O)c2CO)cc(Nc2ccncn2)c1=O", "target": "Serine/threonine-protein kinase MRCK alpha (CDC42BPA, Homo sapiens, UniProt Q5VT25)", "assay": "enzyme activity, inhibitor", "conditions": "1 µM", "inhibition [%]": 6}
{"SMILES": "COc1cc2c(cc1OC)C(=O)N(Cc1cccnc1)C2", "target": "BCHE", "assay": "enzyme activity, inhibitor, Ellman", "conditions": "1 µM", "inhibition [%]": -12.2}
{"SMILES": "O=C(Nc1cccnn1)N1CCN([C@@H]2CCOc3cc(C(F)(F)F)ccc32)CC1", "target": "AGTR2", "assay": "cell-free assay", "conditions": "20 µM", "inhibition [%]": 0}
{"SMILES": "Nc1ccc(-c2nc3ccccc3s2)c(-c2ccc(O)cc2)c1", "target": "PTGS1", "assay": "enzyme activity, inhibitor, absorbance", "conditions": "10 µM", "inhibition [%]": 14.2}
{"SMILES": "COc1cc2c(cc1OC)C(=O)N(CC1CCN(Cc3ccccn3)CC1)C2", "target": "BCHE", "assay": "enzyme activity, inhibitor, Ellman", "conditions": "1 µM", "inhibition [%]": 5.4}
{"SMILES": "NS(=O)(=O)c1ccc(-c2ncccc2-c2nc3ccccc3s2)cc1", "target": "PTGS1", "assay": "enzyme activity, inhibitor, absorbance", "conditions": "10 µM", "inhibition [%]": 0}
{"SMILES": "COc1ccc2[nH]cc(CCN3Cc4cc(OC)c(OC)cc4C3=O)c2c1", "target": "BCHE", "assay": "enzyme activity, inhibitor, Ellman", "conditions": "1 µM", "inhibition [%]": 19}
{"SMILES": "CC(C)N1CCC[C@H]1CNC(=O)c1cn(C2CCCC2)c(=O)c2c1c1ccccc1n2C", "target": "Ar", "assay": "ligand displacement, radioligand", "conditions": "10 µM", "inhibition [%]": 11}
{"SMILES": "Cc1ccc(-c2nc3ccccc3s2)c(-c2ccc(S(N)(=O)=O)cc2)c1", "target": "PTGS1", "assay": "enzyme activity, inhibitor, absorbance", "conditions": "10 µM", "inhibition [%]": 9.6}
{"SMILES": "COc1cc2c(cc1OC)C(=O)N(CC1CCN(Cc3cccnc3)CC1)C2", "target": "BCHE", "assay": "enzyme activity, inhibitor, Ellman", "conditions": "1 µM", "inhibition [%]": 2.7}
